From PubChem BioAssay
In the library only some 2.1% were active in any assay of this set; here they are far more common.
SR-BI HDL uptake: mouse SR-BI HDL lipid transfer inhibition. actives 0.96% (n = 320,000). inhibition, % at 12.5 µM. ldlA[mSR-BI] CHO cells, DiI-HDL uptake fluorescence, 3 h. Q61009. AID 488896;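 active = mean replicate inhibition of at least 70% and a set share of replicates each scoring 70 or more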;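 also: 0% = median of neutral control wells and 100% = median of positive control wells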
Target sequence (Q61009 whole entry, looked up): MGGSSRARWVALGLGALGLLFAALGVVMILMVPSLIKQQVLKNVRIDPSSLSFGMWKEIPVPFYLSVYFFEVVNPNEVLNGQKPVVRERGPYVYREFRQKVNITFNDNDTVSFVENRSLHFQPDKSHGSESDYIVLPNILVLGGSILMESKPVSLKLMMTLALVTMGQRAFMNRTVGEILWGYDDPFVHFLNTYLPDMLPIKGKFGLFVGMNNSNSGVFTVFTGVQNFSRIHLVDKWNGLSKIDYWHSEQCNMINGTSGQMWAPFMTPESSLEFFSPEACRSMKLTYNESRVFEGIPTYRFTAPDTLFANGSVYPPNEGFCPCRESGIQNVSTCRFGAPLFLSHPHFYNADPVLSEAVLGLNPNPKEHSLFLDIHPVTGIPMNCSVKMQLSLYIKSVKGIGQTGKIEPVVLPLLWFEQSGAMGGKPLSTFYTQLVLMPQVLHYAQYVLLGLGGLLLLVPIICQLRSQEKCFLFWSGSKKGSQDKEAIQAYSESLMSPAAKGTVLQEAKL
PKA-R2B act: PKA-R2B complex activation. PKA-R2B holoenzyme dissociation, Cy5-IP20 fluorescence polarization; R2B truncated from residue 108, S112A mutant; 0% DMSO only, 100% 113 µM cGMP. activation, % at 11.4 µM. actives 0.079% (n = 340,000);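 active = activation above a cutoff set at the mean over all compounds plus 3 SD, cut at about 18% in these data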;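 also: higher means more holoenzyme dissociation and a rise in polarization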
PKA-R1A act: activates the PKA-R1A holoenzyme complex | actives 0.083% (n = 340,000) | P00514+P68181 | activation, % at 11.4 µM | PKA-R1A dissociation, Cy5-IP20 fluorescence polarization; scaled: DMSO 0%, 113 µM cGMP 100% | AID 504707;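 active = percent activation above the mean of all tested compounds plus 3 SD, cut at about 19% in these data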;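 also: higher means more PKAc released from R1A so a rise in polarization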
dFosB act: enhances mouse delta FosB homodimer DNA binding; activation, % at 25 µM; actives 0.99% (n = 340,000); purified delta FosB, TAMRA-CDK5 oligo fluorescence polarization; percent of positive-control signal above neutral wells; P13346;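 active = mean activation above about 17%, with every replicate also reaching it, limit read from the data, passing the limit was not always enough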
CDK5 p35 inh: CDK5/p35 (human) kinase inhibition; AID 488839; actives 0.01% (n = 330,000); inhibition, % at 10 µM; Recombinant CDK5/p35, ADP-Glo luminescence, 60 min;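 active = highest replicate inhibition of at least 50% and at least 75% of replicates reaching 50%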;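 also: plate controls were DMSO neutral control for no effect and GW8510 at 10 µM for full effect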
SR-BI DiI-HDL act: enhances SR-BI lipid uptake from DiI-HDL; activation, % at 12.5 µM; CHO ldlA[mSR-BI] cells, DiI-HDL uptake fluorescence, 3 h; 100 = double the neutral-control signal; AID 504775; actives 0.096% (n = 320,000);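 active = mean replicate activation of at least 60% and every replicate at or above 60%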;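 also: 0% = median plate neutral-control signal and 100% = twice that signal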
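System: CHO ldlA[mSR-BI] cells / Medium: HEPES-buffered (25 mM, pH 7.4) F12 plus 0.5% BSA / Probe or stimulus: labelled HDL, 10 µg/mL / Doses: single compound concentration, delivered by pin transfer / Schedule: 3 h, 37 °C / Measured by: DiI fluorescence, bottom read / Measure: cell-associated DiI fluorescence as measure of HDL uptake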
Starred values were filed as active, the others as inactive; · = no result shown.

SMILES	SR-BI HDL uptake	PKA-R2B act	PKA-R1A act	dFosB act	CDK5 p35 inh	SR-BI DiI-HDL act
Cc1ccc2c(c1)CO[C@@]21O[C@H](CCO)C[C@H](O)[C@H]1O	·	2	6	·	·	·
COCc1nnc(NC(=O)CCN2C(=O)c3ccccc3C2=O)s1	-1	2	-5	3	3	1
O=C(O)CN1C(=O)c2cccc3c(Br)ccc1c23	1	-7	-2	-1	1	-1
COc1ccc(NC(=O)c2cc(CC(C)C)nc3ccccc23)cc1	76*	-3	-8	-4	-3	-76
O=C1OC(Nc2nc(-c3ccc(F)cc3)cs2)c2ccccc21 (stereo not drawn)	-12	3	3	-10	0	12
COc1cc(/C=C/C(=O)c2ccc3c(c2)OCCO3)cc(OC)c1OC	72*	7	-7	-3	3	-72
Cc1ccc(NC(=O)c2ccc(N/N=C/c3cccc(O)c3)c([N+](=O)[O-])c2)cc1	95*	0	-1	1	2	-95
O=C(N/N=C/c1cccn1-c1ccc([N+](=O)[O-])cc1)c1cccnc1	89*	3	-6	-14	0	-89
CC/C(=N/NC(=O)c1ccccc1O)c1c(C)[nH]n(-c2ccccc2)c1=O	137*	-8	-4	-4	1	-137
Cc1sc2nc(SCC(=O)N3CCOCC3)[nH]c(=O)c2c1-c1ccccc1	-34	2	-11	-6	0	34
O=C(NC(=S)Nc1nc2c(s1)CCCC2)c1ccc(C(=O)c2ccccc2)cc1	76*	-8	-13	1	-1	-76
CCCSc1ccc([C@@H]2[C@@H]3C(=O)N(C)C(=O)[C@@H]3[C@]3(C(=O)OC)CCCCN23)cc1OC	-15	-4	-12	1	-1	15
COc1ccc(/C=N/Nc2nc(-c3cccc(S(=O)(=O)N4CCCC4)c3)cs2)c(OC)c1	83*	1	-13	-15	-1	-83
Cc1ccc(-c2cc(C(=O)Nc3cc(C)on3)c3ccccc3n2)c(C)c1	78*	-6	-14	2	-1	-78
Cc1ccc(NC(=O)NNC(=O)c2cc3ccccc3cc2O)cc1	37	2	1	93*	-7	·
CN(C)c1ccc(/C=N/OC(=O)Nc2ccccc2Cl)cc1	-32	3	10	7	1	32
C[C@@H]1CN([C@@H](C)CO)C(=O)CCCn2nncc2CO[C@@H]1CN(C)S(=O)(=O)c1ccc(Oc2ccccc2)cc1	·	0	1	·	·	·
CC1(C)O[C@@H](CC(=O)O)[C@]23CO[C@H](C(=O)[C@]4(C)C2CC[C@@]2(C)[C@H](c5ccoc5)OC(=O)C5O[C@]524)[C@@H]13 (stereo partly drawn)	-14	2	-4	-5	-2	14
O=C(NC1CCCCCC1)C1CCCN(c2ncccn2)C1 (stereo not drawn)	·	4	6	-2	1	·
O=C(CN1c2ccccc2Sc2ccccc21)NNC(=S)Nc1ccc(Cl)cc1	63	-1	1	1	-2	-63
O=C(CNC(=O)c1ccccc1C(F)(F)F)N/N=C/c1cccs1	2	3	-9	-2	2	-2
COc1ccc(-c2cnn3c(N)c(S(=O)(=O)C(C)(C)C)cnc23)cc1	12	-16	-5	0	-1	-12
COc1ccc(NC(=O)C(=O)N/N=C/c2cc(C)n(-c3cccc(Cl)c3Cl)c2C)c(OC)c1	72*	-3	-2	-5	-1	-72
COc1cc(N(C)C)ccc1C=c1c2ccccc2n2c1cc(-c1ccccc1)[n+]2C	-34	-3	-3	234*	10	34
Cn1c(SCC(=O)NCC2CCCO2)nnc1-c1ccc(Cl)cc1 (stereo not drawn)	-26	0	-10	0	-1	26
SMILES	SR-BI HDL uptake	PKA-R2B act	PKA-R1A act	dFosB act	CDK5 p35 inh	SR-BI DiI-HDL act
Cc1[nH]c2ccccc2c1/C=N/Nc1ccc([N+](=O)[O-])cc1S(=O)(=O)Nc1ccc(Cl)cc1	83*	-12	-9	-8	1	-83
Fc1ccc(Nc2nc(NCc3ccco3)c3ccccc3n2)cc1	11	5	-7	53*	2	-11
O=C(CSc1nncc(=O)[nH]1)NC1CCCCC1	·	8	-8	-2	-1	·
Cc1ccc(Nc2cc(C)c3c(O)cccc3n2)cc1C	5	-8	2	39*	2	-5
COc1ccc(OC)c(Nc2nc(-c3sc(NC(=O)CC(C)C)nc3C)cs2)c1	76*	-6	-24	-6	-1	-76
O=C(NCc1ccccc1Cl)C1CCCN(S(=O)(=O)c2cccc3nonc23)C1 (stereo not drawn)	·	-12	5	39*	-2	·
CN(C)C(=O)c1ccc(NC(=O)COc2cccc3c2OC(C)(C)C3)cc1	29	-6	-2	-6	1	-29
COc1ccc(S(=O)(=O)N2CCOCC2)cc1NC(=O)C1CC(=O)N(c2ccc3c(c2)OCCO3)C1 (stereo not drawn)	·	7	4	·	·	·
COc1ccc(C(=O)NC2CCN(CC(=O)Nc3cccc(C)c3)CC2)cc1OC	80*	1	-12	0	-2	-80
O=C(Nc1ccc(-c2csc(Nc3cccc(C(F)(F)F)c3)n2)cc1)c1cc([N+](=O)[O-])cc(C(F)(F)F)c1	92*	3	3	-5	-1	-92
CCc1nnc(NC(=O)c2nc(S(=O)(=O)Cc3ccc(C)cc3)ncc2Cl)s1	-64	-2	-7	4	2	64*
Cc1ccc(CCNC(=O)Cn2ncc3c([nH]c4ccccc43)c2=O)cc1	-4	1	1	6	-1	4
CC1=C(C(=O)Nc2ccccc2)C(c2ccc(C)cc2)N=C(Nc2nc3ccccc3o2)N1 (stereo not drawn)	48	3	-11	42*	-1	-48
COc1ccc(Cl)cc1NC(=O)NCc1ccccn1	11	4	-3	-1	-5	-11
CCc1noc(C)c1C(=O)Nc1nc(-c2ccc(Cl)cc2Cl)c(C)s1	75*	0	14	-7	-1	-75
Nc1nc(-c2ccccc2)c(N=Nc2ccccc2Cl)s1	88*	0	-1	6	3	-88
Cc1ccc(-c2cc(C(=O)NCc3ccc4c(c3)OCO4)no2)cc1	-14	-12	-17	4	0	14
Cc1ccc(-c2csc(NC(=O)Cn3cnc4c3c(=O)n(C)c(=O)n4C)n2)cc1C	15	-11	6	-2	0	-15
Cc1cccc(NC(=S)N/N=C/c2cccc([N+](=O)[O-])c2)c1	10	6	11	9	0	-10
COc1ccc(C(=O)NCC(=O)OCc2cccc(Br)c2)cc1	9	-1	-4	-5	0	-9
